Legend:
[1] = Antileukemic activity against human AML03 cells after 24 hrs by annexin V/7-AAD staining-based flow cytometric analysis; assay type: functional, cell-based
How it was run: (§1)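 Primary AML specimens from consenting donors, isolated by Ficoll-Paque gradient and sometimes cryopreserved. Cells were held 1 h in serum-free IMDM with 20% BIT 9500, LDL and β-mercaptoethanol before drug (DMSO stock diluted in PBS, ≤0.5% DMSO final). Exposure was 24 h over 0.5-10 μM. Annexin V/7-AAD double-negative cells, normalized to vehicle, gave the EC50. Run in triplicate.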

[2] = Antileukemic activity against human M9-ENL1 cells after 24 hrs by annexin V/7-AAD staining-based flow cytometric analysis; assay type: functional, cell-based
How it was run: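 M9-ENL1 cells in alpha-MEM with 5% human plasma, 20% FBS, SCF, IL-3, IL-7 and FLT3. Drug came from a DMSO stock diluted in PBS (≤0.5% DMSO final), for 24 h over 0.5-10 μM. Cells negative for both annexin V and 7-AAD were taken as non-apoptotic and normalized to vehicle. EC50 read from dose-response curves, triplicate.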

[3] = Antileukemic activity against human AML05 cells after 24 hrs by annexin V/7-AAD staining-based flow cytometric analysis; assay type: functional, cell-based; how it was run: as §1
[4] = Antileukemic activity against human AML04 cells after 24 hrs by annexin V/7-AAD staining-based flow cytometric analysis; assay type: functional, cell-based; how it was run: as §1
[5] = Antileukemic activity against human AML02 cells after 24 hrs by annexin V/7-AAD staining-based flow cytometric analysis; assay type: functional, cell-based; how it was run: as §1
[6] = Antileukemic activity against human AML01 cells after 24 hrs by annexin V/7-AAD staining-based flow cytometric analysis; assay type: functional, cell-based; how it was run: as §1
[7] = Potency index, ratio of parthenolide EC50 to compound EC50 for human M9-ENL1 cells; assay type: functional
[8] = Cytotoxicity against hematopoietic progenitor cells isolated from human umbilical cord blood by annexin V staining-based flow cytometric analysis; assay type: cell-based
How it was run: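 Cord-blood mononuclear cells from Ficoll-Paque were plated in serum-free medium, with drug from a DMSO stock (≤0.5% DMSO final). Cells were stained for CD34, CD45 and annexin V. The non-apoptotic fraction (annexin V-negative within the CD34+CD45dim compartment) was normalized to vehicle, and EC50 was fitted where possible. Triplicate.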

Row | EC50 [1] | EC50 [2] | EC50 [3] | EC50 [4] | EC50 [5] | EC50 [6] | SMILES | Ratio EC50 [7] | EC50 [8]
1 | 4.7 µM | 6 µM | 7 µM | 8 µM | 2.5 µM | 16 µM | C=C1C(=O)O[C@@H]2C3O[C@]3(C)CC/C=C(\C)CC[C@@H]12 (some centres not stated) |  | 
2 |  | 0.54 µM |  |  |  | 1.6 µM | C=C1C(=O)O[C@H]2[C@H]1CC/C(COC(=O)OC/C1=C/CC[C@@]3(C)O[C@H]3[C@H]3OC(=O)C(=C)[C@@H]3CC1)=C\CC[C@@]1(C)O[C@@H]21 | 2 | 
3 |  | 1 µM | 3.7 µM |  | 2.3 µM | 2.6 µM | C=C1C(=O)O[C@H]2[C@H]1CC/C(COC(=O)NCCCNC(=O)OC/C1=C/CC[C@@]3(C)O[C@H]3[C@H]3OC(=O)C(=C)[C@@H]3CC1)=C\CC[C@@]1(C)O[C@@H]21 | 2 | 
4 | 2.4 µM | 2 µM | 3.2 µM | 3.7 µM | 1.5 µM | 1.9 µM | C=C1C(=O)O[C@H]2[C@H]1CC/C(COC(=O)NCCCCCCCCCNC(=O)OC/C1=C/CC[C@@]3(C)O[C@H]3[C@H]3OC(=O)C(=C)[C@@H]3CC1)=C\CC[C@@]1(C)O[C@@H]21 | 2 | > 10 µM
5 | 3.5 µM | 1.5 µM | 1.7 µM | 3.7 µM | 1.2 µM | 1.6 µM | C=C1C(=O)O[C@H]2[C@H]1CC/C(COC(=O)NCCCCCCNC(=O)OC/C1=C/CC[C@@]3(C)O[C@H]3[C@H]3OC(=O)C(=C)[C@@H]3CC1)=C\CC[C@@]1(C)O[C@@H]21 | 2 | > 10 µM
6 | 0.86 µM | 1.2 µM | 2.7 µM | 2.7 µM |  | 0.93 µM | C=C1C(=O)O[C@H]2[C@H]1CC/C(COC(=O)OCCCCOC(=O)OC/C1=C/CC[C@@]3(C)O[C@H]3[C@H]3OC(=O)C(=C)[C@@H]3CC1)=C\CC[C@@]1(C)O[C@@H]21 | 2 | 
7 | 2.9 µM | 2.9 µM | 3.3 µM | 4.2 µM | 2 µM | 2.3 µM | C=C1C(=O)O[C@H]2[C@H]1CC/C(COC(=O)NCCCCCCCCCCNC(=O)OC/C1=C/CC[C@@]3(C)O[C@H]3[C@H]3OC(=O)C(=C)[C@@H]3CC1)=C\CC[C@@]1(C)O[C@@H]21 | 2 | > 10 µM
8 | 5.7 µM | 1.1 µM | 2.4 µM | 3.6 µM | 1.3 µM | 1.7 µM | C=C1C(=O)O[C@H]2[C@H]1CC/C(COC(=O)NCCCCCCCNC(=O)OC/C1=C/CC[C@@]3(C)O[C@H]3[C@H]3OC(=O)C(=C)[C@@H]3CC1)=C\CC[C@@]1(C)O[C@@H]21 | 2 | > 10 µM
9 | 1.4 µM | 2.4 µM | 2.1 µM |  | 2.2 µM |  | C=C1C(=O)O[C@H]2[C@H]1CC/C(COC(=O)OCCCCCOC(=O)OC/C1=C/CC[C@@]3(C)O[C@H]3[C@H]3OC(=O)C(=C)[C@@H]3CC1)=C\CC[C@@]1(C)O[C@@H]21 | 2 | 
